pIC50: −log10 of the molar value. The source made the active and inactive calls. The rule behind the calls is not given here.
What was measured:
Assay type in all cases: functional, cell-based
A2780 = assay: Cytotoxicity against human A2780 cells after 96 hrs by sulforhodamine B assay; conditions: A2780, 96 h
Summary of the method: (§1)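 Human tumour cell lines in 96-well plates, exposed to test compounds for 96 h, then read by colorimetric sulforhodamine B staining. Viable cells are expressed as % of untreated controls. IC50 is taken from dose–response curves, top concentration 30 µM, as the mean of at least three independent experiments (variation generally 10%). Compounds are given as DMSO solutions or as an aqueous liposomal formulation.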

8505C = assay: Cytotoxicity against human 8505C cells after 96 hrs by sulforhodamine B assay; summary of the method: as §1
[1] = Cytotoxicity against human liposarcoma cells after 96 hrs by sulforhodamine B assay; summary of the method: as §1
[2] = Cytotoxicity against human A253 cells after 96 hrs by sulforhodamine B assay; conditions: A253, 96 h; summary of the method: as §1
FaDu = assay: Cytotoxicity against human FADU cells after 96 hrs by sulforhodamine B assay; summary of the method: as §1
SW480 = assay: Cytotoxicity against human SW480 cells after 96 hrs by sulforhodamine B assay; conditions: SW480, 96 h; summary of the method: as §1
A549 = assay: Cytotoxicity against human A549 cells after 96 hrs by sulforhodamine B assay; conditions: A549, 96 h; summary of the method: as §1
HCT-116 = assay: Cytotoxicity against human HCT116 cells after 96 hrs by sulforhodamine B assay; conditions: HCT-116, 96 h; summary of the method: as §1
DLD-1 [3] = assay: Cytotoxicity against human DLD1 cells after 96 hrs by sulforhodamine B assay; conditions: DLD-1, 96 h; summary of the method: as §1
A-431 = assay: Cytotoxicity against human A431 cells after 96 hrs by sulforhodamine B assay; conditions: A-431, 96 h; summary of the method: as §1
HT-29 [4] = assay: Cytotoxicity against human HT-29 cells after 96 hrs by sulforhodamine B assay; conditions: HT-29, 96 h; summary of the method: as §1
SW-1736 = assay: Cytotoxicity against human SW1736 cells after 96 hrs by sulforhodamine B assay; conditions: SW-1736, 96 h; summary of the method: as §1
MCF7 = assay: Cytotoxicity against human MCF7 cells after 96 hrs by sulforhodamine B assay; conditions: MCF7, 96 h; summary of the method: as §1
HCT-8 = assay: Cytotoxicity against human HCT8 cells after 96 hrs by sulforhodamine B assay; conditions: HCT-8, 96 h; summary of the method: as §1
[5] = Cytotoxicity against human 518A2 cells after 96 hrs by sulforhodamine B assay; conditions: 518A2, 96 h; summary of the method: as §1
DLD-1 [6] = assay: Cytotoxicity against human DLD1 cells at 30 uM after 96 hrs by sulforhodamine B assay
Summary of the method: (§2)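 Growth inhibition at the highest tested concentration, 30 µM, after 96 h exposure in 96-well plates. Read by SRB staining as % viable cells relative to untreated controls, from at least three independent experiments.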

HT-29 [7] = assay: Cytotoxicity against human HT-29 cells at 30 uM after 96 hrs by sulforhodamine B assay; summary of the method: as §2
518A2 = assay: Cytotoxicity against human 518A2 cells at 30 uM after 96 hrs by sulforhodamine B assay; summary of the method: as §2

| Compound | pIC50 (A2780) | pIC50 (8505C) | pIC50 [1] | pIC50 [2] | pIC50 (FaDu) | pIC50 (SW480) | pIC50 (A549) | pIC50 (HCT-116) | pIC50 (DLD-1 [3]) | pIC50 (A-431) | pIC50 (HT-29 [4]) | pIC50 (SW-1736) | pIC50 (MCF7) | pIC50 (HCT-8) | pIC50 [5] | inhibition (DLD-1 [6]) | inhibition (HT-29 [7]) | inhibition (518A2) |
| --- | --- | --- | --- | --- | --- | --- | --- | --- | --- | --- | --- | --- | --- | --- | --- | --- | --- | --- |
| C=C(C)[C@@H]1CC[C@]2([C@@H]3OC(=O)C=C3NC3CC3)CC[C@]3(C)[C@H](CC[C@@H]4[C@@]5(C)CC[C@H](OC(C)=O)C(C)(C)[C@@H]5CC[C@]43C)[C@@H]12 | 5.60 | 5.22 | 5.24 | 5.38 | 5.22 | 5.10 | 5.18 | 5.49 | 5.33 | 5.54 | 5.29 | 5.41 | 5.40 | 5.72 | 5.21 | – | – | – |
| C=C(C)[C@@H]1CC[C@]2([C@H](O)C3=C(C(=O)OC)C(C(=O)OCC)N=N3)CC[C@]3(C)[C@H](CC[C@@H]4[C@@]5(C)CC[C@H](OC(C)=O)C(C)(C)[C@@H]5CC[C@]43C)[C@@H]12 (some centres not stated) | 5.04 | 5.05 | 4.70 | 4.90 | 5.00 | 5.11 | 4.83 | 5.01 | – | 5.12 | 4.92 | 4.79 | 5.10 | 5.00 | 4.67 | inactive | – | – |
| C=C(C)[C@@H]1CC[C@]2(C(=O)O)CC[C@]3(C)[C@H](CC[C@@H]4[C@@]5(C)CC[C@H](O)C(C)(C)[C@@H]5CC[C@]43C)[C@@H]12 [BETULINIC ACID] | 4.96 | – | 5.01 | – | – | – | – | – | – | – | – | – | – | – | – | – | – | – |
| C=C(C)[C@@H]1CC[C@]2([C@@H]3OC(=O)C=C3N3CCCC3)CC[C@]3(C)[C@H](CC[C@@H]4[C@@]5(C)CC[C@H](OC(C)=O)C(C)(C)[C@@H]5CC[C@]43C)[C@@H]12 | 5.66 | 5.28 | 5.22 | 5.34 | 5.20 | 5.24 | 5.11 | 5.68 | 5.27 | 5.68 | 5.41 | 5.39 | 5.43 | 6.30 | 5.33 | – | – | – |
| C=C(C)[C@@H]1CC[C@]2([C@H](O)C#CCO)CC[C@]3(C)[C@H](CC[C@@H]4[C@@]5(C)CC[C@H](OC(C)=O)C(C)(C)[C@@H]5CC[C@]43C)[C@@H]12 | 4.98 | 5.08 | 4.94 | 4.99 | 4.95 | 5.16 | 4.92 | 4.95 | – | 4.98 | 4.94 | 4.94 | 5.00 | 4.94 | 4.92 | inactive | – | – |
| C=C(C)[C@@H]1CC[C@]2([C@H](O)c3cnn(C)c3C(=O)OC)CC[C@]3(C)[C@H](CC[C@@H]4[C@@]5(C)CC[C@H](OC(C)=O)C(C)(C)[C@@H]5CC[C@]43C)[C@@H]12 | 4.90 | 4.97 | 4.85 | 4.80 | 4.75 | 5.15 | 4.61 | 4.69 | – | 4.91 | – | 4.64 | 4.91 | 4.87 | – | inactive | inactive | inactive |

— ChEMBL document CHEMBL1250553, “Synthesis, cytotoxicity and liposome preparation of 28-acetylenic betulin derivatives” (Bioorg Med Chem, 2010)
